Measured values published in ChEMBL document CHEMBL5108036, “A concise SAR-analysis of antimicrobial cationic amphipathic barbiturates for an improved activity-toxicity profile” (Eur J Med Chem, 2022).

What was measured:
[1] = (§1) Hemolytic activity in human RBC measured after 1 hr by microplate reader method; assay type: toxicity, cell-based, Erythrocyte; conditions: human, human red blood cells (erythrocytes)
Procedure, shortened: (§2)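 Human red blood cell lysis was used as the cytotoxicity read-out, expressed as EC50 in µg/mL. The highest concentration tested was 500 µM. Compounds were tested as di-TFA salts.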

[2] = test system: Bacillus subtilis; assay: Antibacterial activity against Bacillus subtilis 168 incubated for 48 hrs and measured by broth microdilution assay; assay type: functional
Procedure, shortened: (§3)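 MICs in µg/mL were measured against the reference strains S. aureus ATCC 9144, B. subtilis 168, E. coli ATCC 25922 and P. aeruginosa ATCC 27853. Compounds were tested as di-TFA salts.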

[3] = Selectivity index, ratio HC50 for hemolytic activity in human RBC to MIC for antibacterial activity against Staphylococcus aureus ATCC 9144; assay type: toxicity; conditions: human red blood cells (erythrocytes)
Procedure, shortened: (§4)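 SI is the ratio of RBC lysis EC50 to MIC for each reference strain.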

[4] = test system: Pseudomonas aeruginosa; assay: Antibacterial activity against Pseudomonas aeruginosa ATCC 27853 incubated for 48 hrs and measured by broth microdilution assay; assay type: functional; procedure, shortened: as §3
[5] = test system: Staphylococcus aureus; assay: Antibacterial activity against Staphylococcus aureus ATCC 9144 incubated for 48 hrs and measured by broth microdilution assay; assay type: functional; procedure, shortened: as §3
[6] = test system: Escherichia coli; assay: Antibacterial activity against Escherichia coli ATCC 25922 incubated for 48 hrs and measured by broth microdilution assay; assay type: functional; procedure, shortened: as §3
[7] = Selectivity index, ratio HC50 for hemolytic activity in human RBC to MIC for antibacterial activity against Bacillus subtilis 168; assay type: toxicity; conditions: human red blood cells (erythrocytes); procedure, shortened: as §4
[8] = test system: Erythrocyte; assay: as §1; assay type: toxicity, cell-based; conditions: erythrocyte; procedure, shortened: as §2
[9] = Solubility in pure water; assay type: physicochemical
[10] = Selectivity index, ratio HC50 for hemolytic activity in human RBC to MIC for antibacterial activity against Escherichia coli ATCC 25922; assay type: toxicity; conditions: human red blood cells (erythrocytes); procedure, shortened: as §4
[11] = Selectivity index, ratio HC50 for hemolytic activity in human RBC to MIC for antibacterial activity against Pseudomonas aeruginosa ATCC 27853; assay type: toxicity; conditions: human red blood cells (erythrocytes); procedure, shortened: as §4

Compound | EC50 at 1 h [1] [µg/mL] | MIC [2] [µg/mL] | selectivity ratio [3] | MIC [4] [µg/mL] | MIC [5] [µg/mL] | MIC [6] [µg/mL] | selectivity ratio [7] | EC50 [8] [µg/mL] | solubility [9] [µg/mL] | selectivity ratio [10] | selectivity ratio [11]
C[N+](C)(C)CCCCN1C(=O)N(CCCC[N+](C)(C)C)C(=O)C(Cc2cc(Br)cc(Br)c2)(Cc2cc(Br)cc(Br)c2)C1=O.O=C([O-])C(F)(F)F.O=C([O-])C(F)(F)F | > 539 | 8 | > 135 | 256 | 4 | 128 | > 67 |  |  |  | 
N=C(N)NCCCN1C(=O)N(CCCNC(=N)N)C(=O)C(Cc2ccc(C(F)(F)F)cc2)(Cc2ccc(C(F)(F)F)cc2)C1=O.O=C(O)C(F)(F)F.O=C(O)C(F)(F)F | > 435 | 4 | > 54 | 256 | 8 | 128 | > 109 |  |  |  | 
Cl.Cl.N=C(N)NCCCN1C(=O)N(CCCNC(=N)N)C(=O)C(Cc2ccc(Br)c(Cl)c2)(Cc2ccc(Br)c(Cl)c2)C1=O |  |  |  |  | 0.5 | 8 |  | 291 | < 1000 |  | 
N=C(N)NCCCN1C(=O)N(CCCNC(=N)N)C(=O)C(Cc2cc(Br)cc(Br)c2)(Cc2cc(Br)cc(Br)c2)C1=O.O=C(O)C(F)(F)F.O=C(O)C(F)(F)F | 187 | 2 | 93 | 8 | 2 | 4 | 93 |  |  | 47 | 23
N=C(N)NCCCCN1C(=O)N(CCCCNC(=N)N)C(=O)C(Cc2cc(Br)cc(Br)c2)(Cc2ccc3ccccc3n2)C1=O.O=C(O)C(F)(F)F.O=C(O)C(F)(F)F (centres undefined) | 450 | 4 | 225 | 32 | 2 | 32 | 113 |  |  |  | 
Cl.Cl.N=C(N)NCCCN1C(=O)N(CCCNC(=N)N)C(=O)C(Cc2cc(C(F)(F)F)cc(C(F)(F)F)c2)(Cc2cc(C(F)(F)F)cc(C(F)(F)F)c2)C1=O |  |  |  |  | 2 | 8 |  | 118 | ≤ 1000 |  | 
O=C([O-])C(F)(F)F.O=C([O-])C(F)(F)F.O=C1N(CCCC[n+]2ccccc2)C(=O)C(Cc2cc(Br)cc(Br)c2)(Cc2cc(Br)cc(Br)c2)C(=O)N1CCCC[n+]1ccccc1 | > 559 | 4 | > 280 | 128 | 2 | 8 | > 140 |  |  | > 70 | 
NCCCN1C(=O)N(CCCN)C(=O)C(Cc2ccc(Br)c(Cl)c2)(Cc2ccc(Br)c(Cl)c2)C1=O.O=C(O)C(F)(F)F.O=C(O)C(F)(F)F | 323 | 4 | 40 | 16 | 8 | 8 | 81 |  | < 1000 | 40 | 20
CC(C)(C)c1ccc(CC2(Cc3cc(Br)cc(Br)c3)C(=O)N(CCCNC(=N)N)C(=O)N(CCCNC(=N)N)C2=O)cc1.O=C(O)C(F)(F)F.O=C(O)C(F)(F)F (centres undefined) | 169 | 1 | 169 | 16 | 1 | 2 | 169 |  |  | 85 | 11
Cl.Cl.NCCCN1C(=O)N(CCCN)C(=O)C(Cc2ccc(Br)c(Cl)c2)(Cc2ccc(Br)c(Cl)c2)C1=O |  |  |  |  | 8 | 8 |  | 271 | ≤ 1000 |  | 
NCCCCN1C(=O)N(CCCCN)C(=O)C(Cc2cc(Br)cc(Br)c2)(Cc2cc(Br)cc(Br)c2)C1=O.O=C(O)C(F)(F)F.O=C(O)C(F)(F)F | 79 | 2 | 20 | 8 | 4 | 4 | 40 |  |  | 20 | 10
N=C(N)NCCCCN1C(=O)N(CCCCNC(=N)N)C(=O)C(Cc2cc(Br)cc(Br)c2)(Cc2cc(Br)cc(Br)c2)C1=O.O=C(O)C(F)(F)F.O=C(O)C(F)(F)F | 62 | 2 | 32 | 8 | 2 | 2 | 32 |  |  | 32 | 8
NCCCN1C(=O)N(CCCN)C(=O)C(Cc2cc(C(F)(F)F)cc(C(F)(F)F)c2)(Cc2cc(C(F)(F)F)cc(C(F)(F)F)c2)C1=O.O=C(O)C(F)(F)F.O=C(O)C(F)(F)F | 176 | 4 | 23 | 8 | 8 | 8 | 46 |  | < 1000 | 23 | 23
N=C(N)NCCCCN1C(=O)N(CCCCNC(=N)N)C(=O)C(Cc2ccc3ccccc3n2)(Cc2ccc3ccccc3n2)C1=O.O=C(O)C(F)(F)F.O=C(O)C(F)(F)F | > 432 | 16 |  | > 256 | 8 | 128 |  |  |  |  | 
NCCN1C(=O)N(CCN)C(=O)C(Cc2cc(Br)cc(Br)c2)(Cc2cc(Br)cc(Br)c2)C1=O.O=C(O)C(F)(F)F.O=C(O)C(F)(F)F | 39 | 4 |  | 8 | 4 | 4 |  |  |  |  | 
N=C(N)NCCCCN1C(=O)N(CCCCNC(=N)N)C(=O)C(Cc2cc(Br)cc(Br)c2)(Cc2ccc(Br)c3ccccc23)C1=O.O=C(O)C(F)(F)F.O=C(O)C(F)(F)F (centres undefined) | 58 | 4 |  | 8 | 1 | 4 |  |  |  |  | 
CCCCCCC1(Cc2cc(Br)cc(Br)c2)C(=O)N(CCCCNC(=N)N)C(=O)N(CCCCNC(=N)N)C1=O.O=C(O)C(F)(F)F.O=C(O)C(F)(F)F (centres undefined) | 58 | 4 |  | 8 | 2 | 4 |  |  |  |  | 
N=C(N)N[C@H]1C[C@H](N2C(=O)N([C@H]3C[C@H](NC(=N)N)C3)C(=O)C(Cc3cc(Br)cc(Br)c3)(Cc3cc(Br)cc(Br)c3)C2=O)C1.O=C(O)C(F)(F)F.O=C(O)C(F)(F)F | 62 | 4 |  | 8 | 2 | 4 |  |  |  |  | 
N=C(N)NCCCN1C(=O)N(CCCNC(=N)N)C(=O)C(Cc2ccc(Br)c(Cl)c2)(Cc2ccc(Br)c(Cl)c2)C1=O.O=C(O)C(F)(F)F.O=C(O)C(F)(F)F | 348 | 2 |  | 32 | 2 | 8 |  |  | < 1000 |  | 
NCCCN1C(=O)N(CCCN)C(=O)C(Cc2ccc3cc(Br)ccc3n2)(Cc2ccc3cc(Br)ccc3n2)C1=O.O=C(O)C(F)(F)F.O=C(O)C(F)(F)F | > 455 | 8 |  | 256 | 32 | 64 |  |  |  |  | 
NCCCCN1C(=O)N(CCCCN)C(=O)C(Cc2c(Br)cc(Br)cc2Br)(Cc2c(Br)cc(Br)cc2Br)C1=O.O=C(O)C(F)(F)F.O=C(O)C(F)(F)F | 30 | 2 |  | 4 | 2 | 4 |  |  |  |  | 
NCCCCN1C(=O)N(CCCCN)C(=O)C(Cc2ccc(C(F)(F)F)cc2)(Cc2cc(Br)cc(Br)c2)C1=O.O=C(O)C(F)(F)F.O=C(O)C(F)(F)F | 342 | 8 |  | 64 | 16 | 32 |  |  |  |  | 
N=C(N)NCCCN1C(=O)N(CCCNC(=N)N)C(=O)C(Cc2ccc(Br)c3ccccc23)(Cc2ccc(Br)c3ccccc23)C1=O.O=C(O)C(F)(F)F.O=C(O)C(F)(F)F | 61 | 2 |  | 8 | 2 | 4 |  |  |  |  | 
CC(C)(C)c1ccc(CC2(Cc3cc(Br)cc(Br)c3)C(=O)N(CCCCNC(=N)N)C(=O)N(CCCCNC(=N)N)C2=O)cc1.O=C(O)C(F)(F)F.O=C(O)C(F)(F)F (centres undefined) | 39 | 2 |  | 4 | 2 | 2 |  |  |  |  | 
Cl.Cl.NCCCN1C(=O)N(CCCN)C(=O)C(Cc2cc(C(F)(F)F)cc(C(F)(F)F)c2)(Cc2cc(C(F)(F)F)cc(C(F)(F)F)c2)C1=O |  |  |  |  | 8 | 8 |  | 224 | ≤ 1000 |  | 
N=C(N)N[C@H]1CC[C@@H](N2C(=O)N([C@H]3CC[C@@H](NC(=N)N)CC3)C(=O)C(Cc3cc(Br)cc(Br)c3)(Cc3cc(Br)cc(Br)c3)C2=O)CC1.O=C(O)C(F)(F)F.O=C(O)C(F)(F)F | 30 | 1 |  | 4 | 2 | 4 |  |  |  |  | 
NCCCCN1C(=O)N(CCCCN)C(=O)C(Cc2ccc3ccccc3n2)(Cc2ccc3ccccc3n2)C1=O.O=C(O)C(F)(F)F.O=C(O)C(F)(F)F | > 390 | 64 |  | > 256 | 256 | > 256 |  |  |  |  | 
NCCCCCN1C(=O)N(CCCCCN)C(=O)C(Cc2cc(Br)cc(Br)c2)(Cc2cc(Br)cc(Br)c2)C1=O.O=C(O)C(F)(F)F.O=C(O)C(F)(F)F | 24 | 4 |  | 8 | 4 | 8 |  |  |  |  | 
N=C(N)NCCCN1C(=O)N(CCCNC(=N)N)C(=O)C(Cc2ccc3cc(Br)ccc3n2)(Cc2ccc3cc(Br)ccc3n2)C1=O.O=C(O)C(F)(F)F.O=C(O)C(F)(F)F | > 497 | 4 | > 62 | > 128 | 8 | 64 | > 124 |  |  |  | 
